Assay outcomes from PubChem.
Many of the other results were omitted from the sample, so hits are more common in it than they were.
XBP1 UPR activ: adaptive UPR (XBP1) activation. activation, % at 20 µM. CHO-XBP1 luciferase reporter, IRE1-XBP1 UPR activation, luminescence; percent of tunicamycin response, DMSO as zero. 0.33% of 330,000 active. AID 463104;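 active means versus positive control, 20 µM dose yields 30% or more activation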
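assay system = CHO-XBP1 luciferase reporter cells | amount = 1000 cells/well | buffer or medium = F12 plus 10% FBS | compound dosing = single point, 20 µM final compound, 1% DMSO | incubation = 16-18 h cell attachment at 37 °C, then 6 h compound exposure | detection = Steady-Glo luminescence read | controls = tunicamycin 10 µg/mL and vehicle-only wells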
CHOP inh: blocks CHOP induction under ER stress | CHO-K1 CHOP-promoter luciferase, tunicamycin-induced, 15-18 h | inhibition, % at 10 µM | 3.8% of 220,000 active | AID 2732;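 active means compounds that reduced the stress-induced luciferase reporter signal by more than about 70% of percent inhibition, limit read from the data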
UPR CHOP act: activators of apoptotic arm of unfolded protein response (CHOP). CHO-CHOP luciferase reporter, UPR activation, luminescence; percent of tunicamycin response over DMSO baseline. activation, % at 10 µM. 0.34% of 330,000 active;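 active means at 10 µM dose, activation of 40% or more, normalized to positive control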
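Dosing – one dose, 10 µM in 0.5% DMSO · System – CHO-CHOP cells, stable luciferase reporter of PERK-eIF2a-CHOP signalling · Input – 500 cells/well · Control set – tunicamycin 10 µg/mL final as positive, DMSO-only wells as negative · Timing – 6 h compound treatment, 37 °C · Measure – % activation vs tunicamycin · Technique – luminescence read with Steady-Glo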
Fh CTSL1 inh: cathepsin L1 inhibition, PFM18AAP counter-screen; recombinant F. hepatica cathepsin L1, Z-Leu-Arg-MCA fluorescence; inhibition, % at 5.96 µM; 0.49% of 300,000 active; AID 1906;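 active means inhibition above the mean of all tested compounds plus 3 SD, set per screening campaign, cut at about 17% in these data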
UCH37 inh: inhibitors of human deubiquitinating enzyme UCH37 | inhibition, % (test concentration not listed) | Q9Y5K5 | 0.33% of 330,000 active | purified proteasome/UCH37, Ub-AMC cleavage fluorescence;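 active means mean inhibition over replicate wells above about 20%, limit read from the data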
Target sequence (Q9Y5K5 whole entry, looked up): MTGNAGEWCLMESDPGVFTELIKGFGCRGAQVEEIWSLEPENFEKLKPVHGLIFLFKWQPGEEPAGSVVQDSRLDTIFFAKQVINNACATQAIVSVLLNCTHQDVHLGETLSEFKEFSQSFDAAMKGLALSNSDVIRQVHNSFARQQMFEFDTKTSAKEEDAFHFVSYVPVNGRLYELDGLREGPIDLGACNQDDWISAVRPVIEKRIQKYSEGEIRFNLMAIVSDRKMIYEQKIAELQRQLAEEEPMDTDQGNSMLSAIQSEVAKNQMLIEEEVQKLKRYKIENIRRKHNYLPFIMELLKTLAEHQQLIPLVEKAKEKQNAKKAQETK
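Test system – human UCH37 enzyme supplied as purified proteasome complex · Incubation – 30 min preincubation with enzyme, 25 min cleavage at room temperature · Detection – AMC fluorescence from Ub-AMC cleavage, excitation 355 nm, emission 460 nm · Benchmarks – no-proteasome wells (full inhibition) and compound-free wells (no inhibition)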
CHOP UPR conf: confirmation of apoptotic unfolded protein response (CHOP) activators; shares compounds with UPR CHOP act; CHO-CHOP cells, CHOP-luciferase reporter luminescence; percent of tunicamycin response, DMSO as zero; activation, % at 10 µM; 64% of 1,000 active; in the data active means activation above about 33%
XBP1 UPR conf: confirmation of adaptive unfolded protein response (XBP1) activators | 63% of 1,000 active | shares compounds with XBP1 UPR activ | AID 485299 | CHO-XBP1 IRE1-XBP1 luciferase reporter, luminescence | activation, % at 20 µM;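 active means reporter signal at least 30% of the positive control's activation in two or more of four replicate wells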
Hits are given with their value; . = inactive; / = not tested or not shown.

SMILES	XBP1 UPR activ	CHOP inh	UPR CHOP act	Fh CTSL1 inh	UCH37 inh	CHOP UPR conf	XBP1 UPR conf
CC1Cc2ccccc2N1C(=O)Cn1nnc(-c2ccccc2NC(=O)C2CCC2)n1 (stereo unspecified)	.	.	.	.	.	/	/
CC(C)CCNC(=O)c1cn(CC(C)C)c(=O)c2c1c1ccccc1n2C	.	/	.	.	.	/	/
CC1CCN(Cc2c(C(=O)N/N=C/c3ccc(C(C)(C)C)cc3)nnn2-c2nonc2N)CC1	178	/	202	.	/	50	117
Cc1nn(Cc2ccc(Cl)cc2)c(C)c1NC(=O)Cn1nc([N+](=O)[O-])c(Cl)c1C	.	.	.	.	.	/	/
CC(=NOCON=C(C)c1ccc(F)cc1F)c1ccc(F)cc1F	/	/	/	/	.	/	/
COc1ccc(C=NNC(=O)C(N)=O)c(OC)c1OC	/	/	/	/	.	/	/
CCn1cc(C(=O)O)c(=O)c2cc(F)c(N3CCN(C(=S)NC(=O)c4ccc(OC)cc4)CC3)cc21	.	/	.	.	.	/	/
COc1cc(/C=C2\CC(C(C)(C)C)C/C(=C\c3cc(OC)c(OC)c(OC)c3)C2=O)cc(OC)c1OC (stereo unspecified)	43	/	126	.	.	112	41
CCOC(=O)CSc1nnc([C@H](Cc2ccccc2)NC(=O)OC(C)(C)C)o1	.	.	.	.	.	/	/
CCOc1cc(/C=N/NC(N)=S)cc(Br)c1OCc1ccccc1C	61	86	69	.	/	41	60
CC(C)(C)C(=O)NC(=S)NNC(=O)c1ccc(-c2ccccc2)cc1	72.0	92.4	69.2	.	.	84.3	49.7
CCOc1ccc(NC(=O)C(CC(=O)O)Cc2ccccc2)cc1 (stereo unspecified)	.	.	.	.	.	/	/
COc1ccc(N=Cc2c(O)c3ccccc3oc2=O)cc1	102	.	128	.	.	68	38
Br/C(C=NN1CCN(c2ccccn2)CC1)=C\c1ccccc1	/	/	/	/	.	/	/
O=[N+]([O-])c1ccc(N/N=C/c2cccc(O)c2O)c(S(=O)(=O)N2CCOCC2)c1	54.3	.	133.2	.	/	86.3	32.6
Cc1ccsc1C=NNC(=O)CC(=O)NCC(C)C	/	/	/	/	.	/	/
Cc1nc2c(C#N)c(-c3ccc(Cl)cc3)ccn2n1	.	.	.	.	.	/	/
CCC(=O)NC(Cc1ccccc1)c1nc2ccccc2[nH]1 (stereo unspecified)	.	/	.	/	.	/	/
COc1ccc(-c2[nH]n(-c3ccc([N+](=O)[O-])cc3)c(=O)c2C=NCc2ccc(F)cc2)cc1	52.6	.	42.2	.	.	.	.
COc1ccccc1/C=C/C=c1sc2nc(=O)c(Cc3ccccc3)nn2c1=O	/	/	/	/	.	/	/
CC(=NNC(=O)COc1ccc(C(C)(C)C)cc1)c1ccc2c(c1)OCCO2	/	/	/	/	.	/	/
CCCCN=C1SC(C(=O)Nc2sc3c(c2C(=O)OC)CCC3)C(N)=C1C(=O)N1CCOCC1 (stereo unspecified)	166	/	109	.	.	.	.
CCc1ccc(N2CN=c3sc(=Cc4ccccc4)c(=O)n3C2)cc1	/	/	/	/	.	/	/
O=C(C[C@H]1C[C@H](C(=O)N2CCCCC2)[C@@]2(CCc3ccccc3)c3[nH]c4ccc(Cl)cc4c3CCN2C1=O)NCCC1=CCCCC1	144	/	55	/	.	84	146
CCc1ccc(C=NNC(=O)c2nnn(-c3nonc3N)c2CN2CCOCC2)cc1	/	/	/	/	.	/	/
SMILES	XBP1 UPR activ	CHOP inh	UPR CHOP act	Fh CTSL1 inh	UCH37 inh	CHOP UPR conf	XBP1 UPR conf
N#C/C(=C\c1ccc(OCc2ccccc2)cc1)C(=O)Nc1nc2c(s1)CCN(Cc1ccccc1)C2	42.1	.	91.5	.	.	145.1	132.2
CC(C)C(=O)OC/C(O)=C(\C#N)c1nc2ccccc2[nH]1	.	.	.	.	.	/	/
O=C(Nc1cccc(-c2nc3cccnc3s2)c1)C1c2ccccc2Oc2ccccc21	439.9	.	280.8	/	.	74.9	466.5
CCOC(=O)C(=NNc1ccc(Cl)cc1)c1csc(Nc2ccccc2)n1	/	/	/	/	.	/	/
Cc1c(CCOC(=O)CC23CC4CC(CC(C)(C4)C2)C3)sc[n+]1CC(=O)c1ccccc1	.	.	.	.	.	/	/
O=C(/C=C/c1ccco1)NC(=S)Nc1ccc(O)c(-c2nc3ccccc3s2)c1	153	.	106	.	/	86	287
Oc1ccc(/C=N/Nc2nc(N3CCCC3)nc(N3CCCC3)n2)cc1O	66.9	.	256.5	.	/	179.9	44.2
